A value given as a limit tells only on which side of the number the result lay.

What all share (format): cell-based, human
Assay [1] has as its system HT-1080 fibrosarcoma cells. The assay is described as follows: Resazurin antiproliferative microtiter assay, HT-1080. The conditions noted are these: read-out: IC50, μM (± SEM), HT-1080, 48 h drug exposure. In short, it runs like this:
(§1)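 Human cells at 37 °C, 5% CO2, with 10% cosmic calf serum in DMEM/F12 (A549), DMEM (MDA-MB-231, HFF) or EMEM (HT-1080, MRC-5). Plated 5,000 cells/180 µL and left 24 h to adhere. Test compound 0.1–100 µM, quadruplicate, 2–3 repeats, 48 h. Then 0.1% resazurin; fluorescence ex 530/em 590 after 24–48 h.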

Assay [2] has as its system A549 lung carcinoma cells. The assay is described as follows: Resazurin antiproliferative microtiter assay, A549. The note with it: read-out: IC50, μM (± SEM), A549, 48 h drug exposure. In short, it runs like this:
as §1
(The colour change of resazurin is a common sign of viable cells or microbes.)

The subject of assay [3] is MDA-MB-231 breast carcinoma cells. The assay is described as follows: Resazurin antiproliferative microtiter assay, MDA-MB-231. The note with it: read-out: IC50, μM (± SEM), MDA-MB-231, 48 h drug exposure. In short, it runs like this: as §1

As for “Pyrrolidine-2-(4-methoxyphenyl)diazothioformamide – Cu(l)I [Compound 4b]”, the IC50 in assay [1] is < 1 µM.

With `N.N.[Cl][Pt][Cl]` [Cisplatin], the figures for the IC50 in assay [1], in assay [2] and in assay [3] were 17.5 µM, 19 µM and 48.6 µM, respectively. For “Piperidine-2-(4-methoxyphenyl)diazothioformamide – Cu(l)Br [Compound 5c]”, in assay [1], the IC50 was < 1 µM.

For orientation: IC50 means the concentration that inhibits the measured activity by half.

(Values after article PMC11375723 (ACS Omega, 2024).)
